Test results from paper PMC3217094 (DNA repair, 2011).
Where “and” joins values, the source holds several entries; their conditions need not be identical. Equal entries are not always repeated. Where two headings read alike, the source gives them in different places. {FAM} = fluorescein (FAM) label

Key:
AGT [1] = molecular target: T1, AGT (Homo sapiens, UniProt P16455); assay: DNA alkyltransferase assay; assay type: biochemical
T1 sequence (P16455 with tags, fused parts or gaps limits assumed): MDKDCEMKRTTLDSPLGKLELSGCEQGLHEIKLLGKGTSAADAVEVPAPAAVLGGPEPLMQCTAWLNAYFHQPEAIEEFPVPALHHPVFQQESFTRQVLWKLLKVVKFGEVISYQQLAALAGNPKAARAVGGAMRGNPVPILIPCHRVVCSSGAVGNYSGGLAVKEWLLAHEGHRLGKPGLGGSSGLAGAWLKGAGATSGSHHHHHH

benzyl-AGT [2] = molecular target: T2, benzyl-AGT (Homo sapiens, UniProt P16455, A204H/G205H/N207H/P202H/P203H/R206H); assay: Mobility shift titration of 32P-labeled 24-mer DNA with benzyl-AGT; assay type: binding; settings: AGT modified with O^6-benzylguanine
T2 sequence (P16455 with tags, fused parts or gaps): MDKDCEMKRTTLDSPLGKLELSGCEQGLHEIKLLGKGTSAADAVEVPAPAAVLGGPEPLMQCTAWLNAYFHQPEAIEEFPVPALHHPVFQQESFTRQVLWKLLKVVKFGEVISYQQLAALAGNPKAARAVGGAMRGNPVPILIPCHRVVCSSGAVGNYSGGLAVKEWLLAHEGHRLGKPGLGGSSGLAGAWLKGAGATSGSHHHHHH

benzyl-AGT [3] = molecular target: T2, benzyl-AGT; assay: Binding of FAM to benzyl-AGT detected by fluorescence anisotropy
AGT [4] = molecular target: T1, AGT; assay: Binding of free dye to AGT detected by fluorescence anisotropy
Procedure, shortened: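 Each step equilibrated 1 h at 4°C before reading anisotropy, with emission intensity also recorded. Fractional saturation Y = (A − A0)/(Amax − A0), where A0 is dye without protein and Amax the saturated complex, plotted against AGT concentration.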

AGT [5] = molecular target: T1, AGT; assay: Mobility shift assay: inhibition of AGT DNA binding; settings: IC50 for inhibition of DNA binding
AGT [6] = molecular target: T1, AGT; assay: Sedimentation equilibrium analysis of AGT-DNA complexes; assay type: binding; settings: mean ± SEM for ≥3 determinations, 4°C
AGT [7] = molecular target: T1, AGT; settings: AGT binding single-stranded DNA; for Hill coefficient (n) from anisotropy measurements / Hill coefficient (n) from intensity measurements: 4°C; for Ka from anisotropy measurements: apparent association constant
[8] = molecular target: T3, O6-alkylguanine-DNA alkyltransferase (AGT, MGMT) (human, UniProt P16455 1-201); assay: fluorescence anisotropy
[9] = molecular target: T3, O6-alkylguanine-DNA alkyltransferase …; assay: fluorescence anisotropy; remark: listed apart in the source
[10] = molecular target: T3, O6-alkylguanine-DNA alkyltransferase …; assay: fluorescence anisotropy; remark: listed apart in the source
[11] = molecular target: T3, O6-alkylguanine-DNA alkyltransferase …; assay: fluorescence anisotropy; remark: listed apart in the source

Nc1nc2c(ncn2[C@@H]2O[C@H](COP(=O)(O)O)[C@@H](O)[C@H]2O)c(=O)[nH]1 [5′-GMP, guanosine 5′ monophosphate]
IC50 (AGT [1]): 34.6 µM

Nc1nc(OCc2ccccc2)c2nc[nH]c2n1 [O^6-benzylguanine]
residual AGT activity in DNA repair after treatment (AGT [1]; AGT modified with O^6-benzylguanine (37°C, 50mM Tris, pH 7.6, 1mM EDTA, 5 mM DTT)): < 1%
DNA binding of treated AGT (benzyl-AGT [2]): fully-competent in DNA binding
apparent stoichiometry n of DNA binding (benzyl-AGT [2]; duplex 24mer DNA): 5.5 ± 0.2

O=C(O)c1ccc(C(=O)O)c(-c2c3ccc(=O)cc-3oc3cc(O)ccc23)c1 [FAM, 6-Carboxyfluorescein]
Kd (benzyl-AGT [3]): 82.2 µM
Kd (AGT [4]; Kd, apparent, from fluorescence anisotropy data, single-site (1:1) fit, unmodified AGT, 4°C, no DNA): 13 µM and 12.7 µM
apparent binding affinity K (Ka) (AGT [4]; fluorescence anisotropy, Eq. 5 with n = 1, 4°C): 7.84 ± 0.24 × 10^4 M^−1 and 7.8 × 10^4 M^−1
IC50 (AGT [5]; duplex 24mer 0.17μM, AGT 3.9μM, 20°C): 76.3 µM
IC50 (AGT [5]; electrophoretic analysis, approximate value): ~76 µM
concentration sufficient to completely inhibit AGT activity (AGT [1]): 1.8 mM

Cc1ccc2c(c1)sc(-c1ccc(N(C)C)cc1)[n+]2C [ThT, Thioflavin T]
IC50 (AGT [1]): 217 µM

Unmodified 16-mer Oligo A: 5′- AGT CAG TCA GTC AGT C -3′ (DNA AGTCAGTCAGTCAGTC; unmodified DNA)
Stoichiometry of saturated AGT-DNA complex (AGT [6]): 3.86 ± 0.08

3′-(FAM)-26-mer Oligo F: 5′- AGTCAGTCAGTCAGTCAGTCAGTCAG(FAM) -3′ (DNA AGTCAGTCAGTCAGTCAGTCAGTCAG; DNA, 3' {FAM}, backbone not given here)
Stoichiometry of saturated AGT-DNA complex (AGT [6]): 6.38 ± 0.21
Hill coefficient (n) from anisotropy measurements (AGT [7]): 2.13 ± 0.14
Hill coefficient (n) from intensity measurements (AGT [7]): 3.33 ± 0.27
Ka from anisotropy measurements (AGT [7]): 3.30 ± 0.12 × 10^5 M^−1

O=S(=O)(O)c1cccc2c(-c3ccc(Nc4ccccc4)c4c(S(=O)(=O)O)cccc34)ccc(Nc3ccccc3)c12 [Bis-ANS, 4,4′-bis(phenylamino)-[1,1′-Binaphthalene]-5,5′-disulfonic acid]
Kd (AGT [4]): 33.1 µM
IC50 (AGT [1]): 48.6 µM

5′-(FAM)-26-mer Oligo F: 5′- (FAM)AGTCAGTCAGTCAGTCAGTCAGTCAG -3′ (DNA AGTCAGTCAGTCAGTCAGTCAGTCAG; DNA, 5' {FAM}, backbone not given here)
Stoichiometry of saturated AGT-DNA complex (AGT [6]): 6.59 ± 0.20
Hill coefficient (n) from anisotropy measurements (AGT [7]): 2.02 ± 0.17
Hill coefficient (n) from intensity measurements (AGT [7]): 2.92 ± 0.62
Ka from anisotropy measurements (AGT [7]): 3.33 ± 0.15 × 10^5 M^−1

Unmodified 26-mer: 5′- AGTCAGTCAGTCAGTCAGTCAGTCAG -3′ (DNA AGTCAGTCAGTCAGTCAGTCAGTCAG; unmodified DNA)
Stoichiometry of saturated AGT-DNA complex (AGT [6]): 5.89 ± 0.07

AGTCAGTCAGTCAGTCAGTCAGTCAG (ssDNA) [3'-FAM-Oligo F]
Ka [8]: 330000 M⁻¹

AGTCAGTCAGTCAGTC (ssDNA) [3'-FAM-Oligo A]
Ka [9]: 282000 M⁻¹

AGTCAGTCAGTCAGTCAGTCAGTCAG (ssDNA) [5'-FAM-Oligo F]
Ka [10]: 333000 M⁻¹

AGTCAGTCAGTCAGTC (ssDNA) [5'-FAM-Oligo A]
Ka [11]: 295000 M⁻¹
